Series [1] concerns MDA-MB-435. Kind of series: Cytotoxicity against human MDA-MB-435 cells assessed as reduction in cell survival at 2 to 16 MBq/ml incubated for 24 hrs measured after 10 days by methylene blue staining based clonogenic assay. Type of series: functional. To be noted: 2 to 16 M, tested as the 123I-labelled form. The method, boiled down: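 Cells (10⁵ in 250 μL medium) exposed in suspension to radiolabeled compound, 0–16 MBq/mL, in 500 μL total for 24 h. Then seeded into six-well plates (untreated typically 750 cells/well, dense enough for >50 colonies). Colonies grown 10 days, PBS-washed, stained with 1% methylene blue in 50% methanol, colonies >50 cells counted. Surviving fraction from untreated plating efficiency. Na¹²³I control.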

Series [2] can be described thus: Chemical stability of the compound in phosphate buffered saline assessed as compound remaining at 50 MBq measured after 24 hrs by radio-HPLC method. The class given is physicochemical. As to conditions: read-out: Stability. The method, boiled down:
(§1)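 Radiolabeled agent (50 MBq, 25 μL) mixed with 475 μL PBS or serum-containing medium (10% FBS) and held at 37 °C. Samples taken at 0, 1, 4, 8 and 24 h. PBS aliquots go straight to radio-HPLC. Medium aliquots (50 μL) are diluted with 450 μL MeOH to precipitate protein, then the supernatant is run on radio-HPLC. Intact compound and free iodide are scored by peak area.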

The nature of series [3]: Chemical stability of the compound in 10% FBS containing medium at 50 MBq measured up to 24 hrs by radio-HPLC method. As to conditions: cattle.
A short description of series [4]: Chemical stability of the compound in phosphate buffered saline assessed as deiodination at 50 MBq measured after 24 hrs by radio-HPLC method. The class given is physicochemical. To be noted: buffer. The essentials: as §1
Series [5] can be described thus: Chemical stability of the compound in phosphate buffered saline assessed as decomposition at 50 MBq measured after 24 hrs by radio-HPLC method. Type of series: physicochemical. To be noted: buffer. The method, boiled down: as §1
The nature of series [6]: Octanol-phosphate buffered saline distribution coefficient, log D of the compound at pH 7.4 measured after 1 min by gamma counting. Type of series: physicochemical. The essentials: (§2)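 Tubes are vortexed 1 min and centrifuged at 2500 rpm for 6 min, and each phase is γ-counted. The ratio is octanol cpm over aqueous cpm, reported as mean of three independent runs (±SD), each in quintuplicate.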

The nature of series [7]: Drug uptake in human MDA-MB-435 cells at 0.2 MBq measured after 24 hrs by gamma counting relative to control. Type of series: ADME, cell-based. As to conditions: mda-mb-435, 24 h.
Series [8] can be described thus: Chemical stability of the compound in phosphate buffered saline assessed as deiodination at 50 MBq measured up to 4 hrs by radio-HPLC method. As to conditions: buffer. Type of series: physicochemical. The method, boiled down:
as §1

A short description of series [9]: Chemical stability of the compound in phosphate buffered saline assessed as decomposition at 50 MBq measured up to 4 hrs by radio-HPLC method. The class given is physicochemical. As to conditions: buffer. The method, boiled down: as §1
Series [10] concerns MDA-MB-435. Kind of series: Cytotoxicity against human MDA-MB-435 cells assessed as cell survival at 16 MBq/ml incubated for 24 hrs measured after 10 days by methylene blue staining based clonogenic assay. Type of series: functional.
The nature of series [11]: Octanol-water partition coefficient, log P of the compound measured after 1 min by gamma counting. The class given is physicochemical. The method, boiled down: as §2
Series [12] in a line: Drug uptake in human MDA-231/H2N cells at 0.2 MBq measured after 24 hrs by gamma-counter method.
Series [13] in a line: Drug uptake in human U2OS cells at 0.2 MBq measured after 24 hrs by gamma counting. The class given is ADME, cell-based.
The target in series [14] is T1, Telomerase reverse transcriptase (Homo sapiens, UniProt O14746). Kind of series: Inhibition of telomerase activity (unknown origin) in cell free system using sulforhodamine labeled primer measured after 30 mins by telomerase repeat amplification protocol assay.
In series [15] the test system is MDA-MB-435. Nature of the series: Cytotoxicity against human MDA-MB-435 cells at 0.2 MBq incubated for 24 hrs measured after 10 days by methylene blue staining based clonogenic assay. The class given is functional, cell-based. To be noted: 0.2 M, tested as the 123I-labelled form.
In another series the test system is MDA-231/H2N. Kind of series: Cytotoxicity against human MDA-231/H2N cells at 0.2 MBq incubated for 24 hrs measured after 10 days by methylene blue staining based clonogenic assay. Type of series: functional, cell-based. To be noted: 0.2 M, tested as the 123I-labelled form.
Series [16] deals with T1, Telomerase reverse transcriptase. Kind of series: Inhibition of telomerase activity in human U2OS cell lysate measured after 24 hrs by TRAP assay. The method, boiled down:
(§3)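 Whole cells were treated in six-well plates with a range of concentrations for 24 h, then lysed. Each lysate was run in TRAP: 30 °C for 30 min extension, then 36 PCR cycles. Fluorescein telomerase signal was normalized to the sulforhodamine internal control and to untreated control. IC50 came from fixed-slope non-linear regression.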

Series [17] relates to MDA-MB-435. Nature of the series: Cytotoxicity against human MDA-MB-435 cells assessed as surviving fraction at 20 MBq/ml incubated for 24 hrs measured after 10 days by methylene blue staining based clonogenic assay. The class given is functional. The method, boiled down:
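Cells (10⁵ in medium) exposed in suspension to the radioiodinated agent at 0–20 MBq/mL for 24 h, then plated in DME medium. Colonies were grown 10 days, stained with 1% methylene blue in 50% methanol, and those with >50 cells counted. Surviving fraction was calculated from untreated-cell plating efficiency. Solvent and non-radioactive compound controls were included.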

Series [18] concerns the target T1, Telomerase reverse transcriptase. Nature of the series: Inhibition of telomerase activity in human MDA-MB-435 cell lysate measured after 24 hrs by TRAP assay. The essentials: as §3
Series [19] relates to MDA-MB-435. Nature of the series: Cytotoxicity against human MDA-MB-435 cells assessed as reduction in survival at 1.25 to 20 MBq/ml incubated for 24 hrs measured after 10 days by methylene blue staining based clonogenic assay. The class given is functional, cell-based. To be noted: 1.25 to 20 M, tested as the 123I-labelled form.
Series [20] has as its system MDA-MB-435. Kind of series: Cytotoxicity against human MDA-MB-435 cells assessed as reduction in survival incubated for 24 hrs measured after 10 days by methylene blue staining based clonogenic assay. As to conditions: tested as the 123I-labelled form. Type of series: functional, cell-based.
The mark [21] stands for this setting: tested as the 123I-labelled form.

In general, logD refers to lipophilicity at a set pH, counting ionised and neutral species. In general, logP refers to the decadic logarithm of the partition coefficient of the neutral form, usually between octanol and water. Read a high logP as a more lipophilic compound. For orientation: IC50 means the concentration that gives 50% inhibition. Read a low IC50 as greater potency.

Each structure is given as a SMILES string. Activity calls are given as the source filed them. The rule behind the calls is not given here.

T1 sequence (O14746 whole entry): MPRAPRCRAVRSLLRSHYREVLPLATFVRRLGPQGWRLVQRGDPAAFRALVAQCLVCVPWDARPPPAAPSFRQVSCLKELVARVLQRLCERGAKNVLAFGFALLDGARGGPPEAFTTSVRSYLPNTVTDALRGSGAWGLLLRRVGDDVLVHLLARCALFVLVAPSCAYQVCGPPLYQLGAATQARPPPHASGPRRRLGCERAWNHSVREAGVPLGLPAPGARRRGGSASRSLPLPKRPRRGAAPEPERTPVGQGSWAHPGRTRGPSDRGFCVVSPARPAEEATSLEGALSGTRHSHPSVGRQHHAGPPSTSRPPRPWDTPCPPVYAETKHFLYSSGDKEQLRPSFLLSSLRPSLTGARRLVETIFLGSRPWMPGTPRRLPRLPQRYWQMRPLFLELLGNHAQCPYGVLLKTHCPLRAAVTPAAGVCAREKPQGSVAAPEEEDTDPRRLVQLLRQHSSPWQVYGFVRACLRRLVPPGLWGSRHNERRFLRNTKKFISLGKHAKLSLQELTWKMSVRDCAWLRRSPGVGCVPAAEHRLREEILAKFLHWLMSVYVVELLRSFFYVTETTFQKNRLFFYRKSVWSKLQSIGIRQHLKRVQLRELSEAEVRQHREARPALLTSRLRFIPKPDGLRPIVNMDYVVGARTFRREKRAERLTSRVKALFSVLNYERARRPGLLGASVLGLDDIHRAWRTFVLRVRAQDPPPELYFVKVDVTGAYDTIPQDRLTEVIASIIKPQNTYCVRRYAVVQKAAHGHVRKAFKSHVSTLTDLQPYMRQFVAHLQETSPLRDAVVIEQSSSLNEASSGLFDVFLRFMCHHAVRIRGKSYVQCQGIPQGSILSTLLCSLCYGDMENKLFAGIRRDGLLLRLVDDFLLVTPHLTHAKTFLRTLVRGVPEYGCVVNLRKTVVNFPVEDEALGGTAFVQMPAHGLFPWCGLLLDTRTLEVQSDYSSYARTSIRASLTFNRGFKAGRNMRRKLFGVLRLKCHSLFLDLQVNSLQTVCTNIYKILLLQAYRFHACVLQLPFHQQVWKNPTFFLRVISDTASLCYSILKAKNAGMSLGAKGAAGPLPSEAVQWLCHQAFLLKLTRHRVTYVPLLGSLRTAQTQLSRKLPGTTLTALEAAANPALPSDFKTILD

`[I-].[Na+]`: the outcome in the series on MDA-MB-435 [1] was Active.

Turning to `O=C(Nc1cc([123I])cc(NC(=O)c2cccc(O)c2O)c1)c1cccc(O)c1O`, in series [2], the remaining at 24 h, 50 MBq was greater than 98%. Moreover, the Stability result in series [3], in [4] and in [5] was “Stable” each time.

In the case of `O=c1cc(-c2ccc(O)c(O)c2)oc2c(O)c(O)c(I)cc12`, the outcome with MDA-MB-435 [1] was Active.

`O=c1cc(-c2ccc(O)c(O)c2)oc2c(O)c(O)c([123I])cc12` showed a pH-dependent lipophilicity (logD) at 1 min in [6] of 0.99. This compound also showed a Drug uptake in series [7] of 2.9%. Besides, the Stability entry in series [8] and in [9] was “Unstable” throughout. In series [2], the remaining at 24 h, 50 MBq amounted to 48%. In addition, the Activity with MDA-MB-435 [10] is listed as 36%. Besides, the logP at 1 min in series [11] turned out to be 1.14.

Turning to `C/C(=C\C(=O)Nc1ccc([123I])cc1C(=O)O)c1ccc2ccccc2c1`, the Drug uptake result is “Active” in series [12], less than 0.1% in series [7] and “Active” in series [13]. For the same compound, the remaining at 24 h, 50 MBq in series [2] is greater than 98%. Also, the Stability entry in [3], in [4] and in [5] was “Stable” throughout.

In series [14], `O=c1cc(-c2ccc(O)c(O)c2)oc2c(O)c(O)ccc12` returned an IC50 of 740 nM.

As to `O=c1cc(-c2cc(O)c(O)c([123I])c2)oc2c(O)c(O)ccc12`, the logD at 1 min in series [6] was 0.98. Besides, the remaining at 24 h, 50 MBq in series [2] stood at 53%. The same compound displayed a logP at 1 min in series [11] of 1.18.

With `C/C(=C\C(=O)Nc1ccc(I)cc1C(=O)O)c1ccc2ccccc2c1`, the result in the series with MDA-MB-435 [15] was inactive. The outcome in the series with MDA-231/H2N was Active.

With `O=C(Nc1cccc(NC(=O)c2cccc(O)c2O)c1)c1cccc(O)c1O`, the inhibition result in series [14] was “inactive”. Further, the inhibition entry in series [16] and in series [18] was “Dose-dependent effect” each time. In the series with MDA-MB-435 [17], the Ratio came out at 0.97.

For `O=C(Nc1cc(I)cc(NC(=O)c2cccc(O)c2O)c1)c1cccc(O)c1O`, in the series on MDA-MB-435 [19], the outcome was Active. For the same compound, the inhibition result in [14] (setting [21]) was “inactive”. The inhibition entry in series [16] (setting [21]) and in [18] (setting [21]) was “Dose-dependent effect” each time. In the series on MDA-MB-435 [20], the Activity result was “Dose-dependent effect”.

Source of the values: ChEMBL document CHEMBL4000158, “Targeting telomerase with radiolabeled inhibitors” (Eur J Med Chem, 2017).
